Data set [1] concerns J774.A1. The data set can be described thus: Inhibition of pyroptosis in LPS-primed immortalized mouse […] cells followed by subsequent nigericin stimulation by imaging analysis. The format is functional, cell-based.
A short description of data set [2]: Toxicity in zebrafish embryo. Set-up: species or system Danio rerio. The conditions noted are these: in vivo. The essentials: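 Zebrafish embryos exposed to compound. EC100 is the concentration at which all treated embryos show early lethality, embryonic defects or developmental delay.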
The subject of data set [3] is J774.A1. The data set can be described thus: Inhibition of pyroptosis in LPS-primed immortalized mouse […] cells assessed as reduction in nigericin-induced IL-beta secretion by imaging analysis. The format is functional.
The target of the next data set is T1, Caspase-1 (Homo sapiens) (UniProt P29466).
T1 sequence (whole entry): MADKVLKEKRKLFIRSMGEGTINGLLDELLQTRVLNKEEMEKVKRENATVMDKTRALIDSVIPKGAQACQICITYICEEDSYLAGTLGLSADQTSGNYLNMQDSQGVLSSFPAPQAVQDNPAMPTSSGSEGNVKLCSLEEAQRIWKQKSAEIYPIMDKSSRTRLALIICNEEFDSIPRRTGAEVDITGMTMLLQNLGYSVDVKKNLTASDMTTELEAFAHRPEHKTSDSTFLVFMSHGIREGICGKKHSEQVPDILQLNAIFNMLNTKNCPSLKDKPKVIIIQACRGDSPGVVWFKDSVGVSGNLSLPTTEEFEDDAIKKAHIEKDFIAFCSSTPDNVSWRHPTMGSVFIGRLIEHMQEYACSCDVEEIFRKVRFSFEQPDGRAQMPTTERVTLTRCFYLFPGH
In words: Inhibition of pronase-mediated caspase-1 degradation in HEK293 cell lysate at 5 uM measured after 30 mins by DARTS based Western blot analysis. The format is cell-free. The essentials:
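DARTS assay: cell lysates pretreated with compound, then digested with different Pronase concentrations. Caspase-1 stability read by immunoblot against a histone H3 control.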

Active and inactive are the calls of the source. The calls are words filed in the database; no cut-off is given here. Bounds are passed on as bounds.

Consider `CCOC(CN1C(=O)C(NC(=O)OC(C)(C)C)(C(F)(F)C(=O)c2ccccc2)c2ccccc21)OCC` (stereo not drawn), for which a half-maximal response in the data set on J774.A1 [1] (EC50) required 9.5 µM. In data set [2], this compound gave an EC100 of 50 µM. Besides, the Activity in the data set with J774.A1 [3] came out at 222.04 pg/mL.

With `CC(C)(C)OC(=O)NC1(C(F)(F)C(=O)c2ccccc2)C(=O)Nc2ccccc21` (stereo not drawn), in data set [2], the EC100 was > 50 µM. In addition, in the data set on J774.A1 [3], the Activity came out at 240.83 pg/mL.

With `CN1C(=O)C(NC(=O)OC(C)(C)C)(C(F)(F)C(=O)c2ccccc2)c2ccccc21` (stereo not drawn), on Caspase-1 (Homo sapiens), the inhibition entry was “inactive”. Also, in data set [2], the EC100 is > 50 µM. Also, the Activity with J774.A1 [3] is 232.64 pg/mL.

For `N#CC(C#N)C1(C(F)(F)C(=O)c2ccc(Cl)cc2)C(=O)Nc2ccccc21` (stereo not drawn), in data set [2], the EC100 was 20 µM. In addition, in the data set on J774.A1 [3], the Activity was 252.29 pg/mL.

In the case of `CCOC(CN1C(=O)C(NC(=O)OC(C)(C)C)(C(F)(F)C(=O)c2ccc(OC)cc2)c2ccccc21)OCC` (stereo not drawn), the response in the data set with J774.A1 [1] was half-maximal at 17.5 µM (EC50). Further, the EC100 in data set [2] is > 50 µM. Moreover, the Activity in the data set with J774.A1 [3] was determined as 202.6 pg/mL.

The values are drawn from ChEMBL document CHEMBL4619791, “3-Difluoroalkyl Quaternary Oxindoles Inhibit Macrophage Pyroptosis by Blocking Inflammasome Recruitment of Caspase-1” (ACS Med Chem Lett, 2020).
